High-throughput results: PubChem BioAssay, The Scripps Research Institute Molecular Screening Center
Rows were chosen to be rich in hits. Some 1.8% of all compounds tested hit in one or more screens of this group.
NPY-Y1 PAM-ag: NPY-Y1 receptor potentiators or agonists, primary screen, cell-based; NPY-Y1 expressing cells, potentiator/agonist activation; activation, % at 3.6 µM; hit rate 0.37% among 220,000; in the data active = activation above about 33%, passing the limit was not always enough;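 note: cells stimulated with NPY at EC10 then isoproterenol at EC100; 0% = low agonist plus stimulus and 100% = saturating agonist plus stimulus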
Target sequence (P25929 whole entry, looked up): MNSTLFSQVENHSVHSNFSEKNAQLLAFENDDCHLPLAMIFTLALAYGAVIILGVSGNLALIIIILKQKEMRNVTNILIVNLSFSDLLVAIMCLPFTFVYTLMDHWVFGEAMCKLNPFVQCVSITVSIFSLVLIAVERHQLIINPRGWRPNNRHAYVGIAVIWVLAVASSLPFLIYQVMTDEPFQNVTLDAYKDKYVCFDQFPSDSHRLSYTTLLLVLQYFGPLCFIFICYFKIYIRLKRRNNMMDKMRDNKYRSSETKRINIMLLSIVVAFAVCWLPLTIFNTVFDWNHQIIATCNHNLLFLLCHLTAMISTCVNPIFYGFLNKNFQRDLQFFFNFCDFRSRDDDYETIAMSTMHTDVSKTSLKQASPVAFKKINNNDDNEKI
NPY-Y1 antag: NPY-Y1 receptor antagonists, primary screen, cell-based; AID 1040, 2008; inhibition, % at 3.6 µM; hit rate 1% among 200,000; HEK293-CNG Y1 cells, membrane potential fluorescence; NPY at EC95, then isoproterenol;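 active = inhibition above the campaign mean inhibition of all tested compounds plus 3 SD, cut at about 20% in these data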;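 note: 0% = DMSO wells given NPY plus isoproterenol and 100% = isoproterenol alone without NPY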
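Material: HEK293 Y1/CNG channel cell line; also added: NPY (25 nM), isoproterenol (1 µM), Ro 20-1724 (25 µM); doses: one concentration, 3.6 µM, in 0.4% DMSO; schedule: compound incubation 1 h at room temperature, readout 45 min post-stimulation; technique: membrane potential fluorescence; measure: fluorescence ratio normalized to % inhibition between controls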
NPY Y2 blocker: NPY-Y2 receptor antagonists, primary screen, cell-based | Neuropeptide Y receptor type 2 (Homo sapiens), P49146 | NPY-Y2 expressing cells, antagonist mode | inhibition, % at 2.7 µM | hit rate 0.99% among 140,000 | AID 793, 2007; in the data active = inhibition above about 17%;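 note: 0% = vehicle with agonist challenge and 100% = reference antagonist with challenge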
NPY2 pot ag: NPY-Y2 potentiators or agonists, primary screen, cell-based; Neuropeptide Y receptor type 2 (Homo sapiens), P49146; cells expressing NPY-Y2, potentiator/agonist read-out; activation, % at 3.6 µM; hit rate 0.45% among 220,000; in the data active = activation above about 27%;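 note: cells stimulated with NPY near EC25 plus isoproterenol at EC100; 0% = vehicle plus submaximal agonist and 100% = vehicle plus saturating agonist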
The depositor's hits bear a star; nt = no result given.

SMILES	NPY-Y1 PAM-ag	NPY-Y1 antag	NPY Y2 blocker	NPY2 pot ag
Cc1c(Cl)cccc1NC(=O)COC(=O)c1c2c(nc3ccccc13)CCN(Cc1ccccc1)C2	-32	8	12	-2
O=C1c2ccccc2-c2onc3ccc(NCc4ccco4)c1c23	53*	-6	6	53*
CCn1nc(C(=O)Nc2ccccc2C)c(Cl)c1Cl	-31	8	6	-39
Cc1cc(-c2ccco2)n(-c2ccccc2)n1	105*	-15	3	101*
Cc1c(Cl)cccc1NC(=S)N1CCN(Cc2ccc3c(c2)OCO3)CC1	53*	15	2	33*
CCOC(=O)C1(Cc2cccc(OC)c2)CCN(Cc2ccc3c(c2)OCCO3)CC1	-8	11	nt	-22
COc1ccc(CCNC(=O)CSc2ccc(-c3ccncc3)nn2)cc1	6	3	nt	16
Cc1cc(C)nc(N2CCC(C(=O)NNC(=O)Cc3ccccc3)CC2)n1	-5	nt	nt	-12
COc1ccc(Cn2nnnc2C(c2ccccc2Cl)N2CCN(C3CCCC3)CC2)cc1 (configuration not stated)	-7	28*	20*	-3
Nc1nc(Nc2cccc(F)c2)nc2ccccc12	42*	-3	-1	43*
Cc1ccccc1NC(=S)N(Cc1cccs1)C1CCCCC1	14	1	nt	3
COc1ccc(CC(=O)N2CCN(c3ccc(C4=NNC(=O)CC4C)cc3)CC2)cc1 (configuration not stated)	-79	79*	83*	-23
COc1ccc(C(=O)NNC(=O)CN2CCN(c3nc(-c4ccccc4)cs3)CC2)cc1	5	2	-2	1
Cc1ccc(C(C)C)c(OCCCN2C(=O)NC(C)(C)C2=O)c1	-4	-2	3	-8
COc1cccc(-c2nnn(CC(=O)O)n2)c1	-47	26*	2	-33
Cc1cc(C)nc(NC(=O)c2ccc(C)c([N+](=O)[O-])c2)n1	4	7	1	-9
N#CCCN1CCN(C2=NC(=O)/C(=C\c3cccs3)S2)CC1	-1	4	nt	-3
CC(C)CC(=O)Nc1nnc(SCC(=O)NCc2ccc3c(c2)OCO3)s1	8	4	nt	5
CCOc1ccc2c(c1)-c1c(ssc1=S)C(C)(C)N2C(=O)CSC1=NCCS1	49*	-9	-5	40*
O=C(Cn1nc(-c2ccccc2)ccc1=O)Nc1ccc(N2CCN(C(=O)c3ccccc3)CC2)cc1	32	-12	-7	33*
COc1cc2nc(SCc3ccc(F)cc3)n(Cc3cccs3)c(=N)c2cc1OC	12	8	-1	2
CCC(C)C1C(C#N)=C(N)Oc2n[nH]c(C)c21 (configuration not stated)	9	-3	0	11
Cc1cc(S(=O)(=O)N2CCN(c3ccccc3C)CC2)ccc1F	-22	8	13	-12
Cc1cc(-c2[nH]nc3c2C(c2ccsc2)C(C#N)=C(N)O3)c(C)s1 (configuration not stated)	-61	154*	149*	-7
O=C(NCCN1CCN(c2ccccc2)CC1)C1CCN(S(=O)(=O)N2CCOCC2)CC1	32*	-2	-1	-8
SMILES	NPY-Y1 PAM-ag	NPY-Y1 antag	NPY Y2 blocker	NPY2 pot ag
CC(C)(C)NCC(O)COCc1ccc(Cl)cc1 (configuration not stated)	73*	-5	0	68*
CC(C)(C)NCC(O)COc1c(F)cc(Br)cc1F (configuration not stated)	51*	-7	0	66*
CCOC(=O)C1CCN(c2ncnc3c2oc2ccc(Cl)cc23)CC1	-61	18	19*	-20
O=C(NCc1ccccc1F)c1ccc(S(=O)(=O)Nc2cccc(C(F)(F)F)c2)cc1	20	-5	-2	13
COc1ccc(OCC(=O)Nc2ccccc2OC)cc1	-4	-1	5	6
CCOC(=O)N(NC(=O)C(O)(C(C)C)C(C)C)c1ccccc1	-17	5	nt	4
O=C(c1ccc(Br)cc1)c1cc([N+](=O)[O-])ccc1N1CCCCC1	-6	38*	17*	-11
COc1ccc(CNc2nc3ccccc3n2CCN2CCCCC2)c(OC)c1	-29	29*	26*	-7
COC(=O)C1=C(C)NC(=O)C1(NS(=O)(=O)c1ccc(NC(C)=O)cc1)C(F)(F)F (configuration not stated)	19	0	-3	7
CCOC(=O)CCc1c(C)c2ccc(OCC)c(C)c2oc1=O	-16	33*	29*	-11
CCC(C)(C)n1nnnc1C(c1ccc(OC)c(OC)c1)N1CCN(c2cccc(OC)c2)CC1 (configuration not stated)	-34	24*	22*	-12
Cn1nnc2c[n+](CC(=O)c3ccc4ccccc4c3)cc(Br)c21	47*	nt	nt	57*
CCN1C(=O)C(NC(C)=O)c2cc(Br)ccc21 (configuration not stated)	-15	13	9	6
CCCCc1nnc(NC(=O)COc2ccc3c(C)cc(=O)oc3c2)s1	-12	nt	nt	-7
Cc1ccc(N(CC(=O)NCCc2ccc(F)cc2)S(=O)(=O)c2ccc(Cl)c([N+](=O)[O-])c2)c(C)c1	68*	-8	-5	39*
CC(C)(C)NCC(O)COc1ccccc1C(=O)CCc1ccccc1 (configuration not stated)	103*	-16	10	102*
O=C(CCNC(=O)c1ccccc1)Nc1cccnc1	8	2	nt	-17
Cc1cc(NC2CCCCC2)nc(NCc2ccccc2)n1	-34	23*	24*	-16
CCCCN1C2CCCC1CC(NC(=O)N(C(C)C)C(C)C)C2 (configuration not stated)	-7	7	2	-1
COC(=O)c1cc2occc2n1Cc1c(F)cccc1Cl	-23	10	11	-5
Cc1cn2c(nc(=O)c3cccnc32)s1	18	5	3	7
CCOC(=O)c1c(NC(=O)C2COc3ccccc3O2)sc(C(C)=O)c1C (configuration not stated)	11	-1	4	15
CCOc1cc(N2CCOCC2)c(OCC)cc1NC(=S)NCCCOC	-16	-5	nt	6
COc1cc(S(=O)(=O)NCc2ccc3c(c2)OCO3)ccc1Cl	-10	8	7	-7
Cc1ccc(C(=O)NC(=S)Nc2ccc(Oc3ccc(Cl)cc3)cc2)cc1	-10	2	1	3
COC(=O)COc1ccc2c(-c3ccc(OC)cc3)cc(=O)oc2c1	98*	2	5	98*
